Assay outcomes as filed in PubChem.
STAT1 act = increases IFN-gamma driven STAT1 reporter signal; NIH 3T3 STAT1-luciferase reporter, luminescence; 100% = IFN-gamma alone, no compound; activation (% of control), % at 5.5 µM; 200,000 tested, 2.6% active; AID 932;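 active = activation above the screen-wide mean activation plus 3 SD, cut at about 130% in these data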;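 also: raw ratio to IFN-gamma control signal so 100% means no change and 0% no light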
FLuc act counter = firefly luciferase counter-screen for stimulation assays; P08659; ATPlite luciferase biochemical, luminescence, 10 min; 0 = ATP-free wells, 1 = DMSO control; activation factor at 10 µM; 200,000 tested, under 10 active; AID 1027;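 active = luciferase activation factor, scaled between plate controls, of at least 2 with compound at 10 µM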
Target sequence (P08659 whole entry, looked up): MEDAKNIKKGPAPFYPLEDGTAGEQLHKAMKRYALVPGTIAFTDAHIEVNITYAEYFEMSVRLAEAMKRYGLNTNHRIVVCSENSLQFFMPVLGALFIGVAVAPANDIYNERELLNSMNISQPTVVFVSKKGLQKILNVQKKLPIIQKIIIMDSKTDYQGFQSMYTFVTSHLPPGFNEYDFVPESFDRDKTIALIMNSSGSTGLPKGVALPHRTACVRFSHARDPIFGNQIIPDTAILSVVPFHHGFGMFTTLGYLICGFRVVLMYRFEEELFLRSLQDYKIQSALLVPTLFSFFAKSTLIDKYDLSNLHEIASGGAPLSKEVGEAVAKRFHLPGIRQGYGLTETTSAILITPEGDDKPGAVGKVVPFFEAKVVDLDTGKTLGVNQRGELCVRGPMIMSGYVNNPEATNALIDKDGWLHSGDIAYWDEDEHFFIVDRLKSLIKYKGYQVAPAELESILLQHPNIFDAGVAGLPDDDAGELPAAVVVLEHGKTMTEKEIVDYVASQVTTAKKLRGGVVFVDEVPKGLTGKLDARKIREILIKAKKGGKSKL
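Material: Luciferase/luciferin reagent mix | Doses: Test compounds dosed from 2 mM stocks in 100% DMSO | Timing: 10 min incubation after luciferase reagent addition, room temperature | Measured by: Luminescence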
NF-kB expr up = raises NF-kB expression in human neuronal cells. 190,000 tested, 1.6% active. fold change at 12.5 µM. NF-kB reporter expression; active compounds read high; in the data active = fold change above about 3.3
APP 5'UTR act = APP 5'UTR luciferase reporter activation | SH-SY5Y APP 5'UTR luciferase reporter, luminescence; zero percent = DMSO vehicle wells | activation, % at 2 µM | 190,000 tested, 1% active;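 active = activation above a set limit, based on mean plus 3 SD of controls, cut at about 140% in these data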
FLuc inh counter = inhibits firefly luciferase, flagging false hits in luciferase inhibition screens; inhibition, % at 10 µM; 200,000 tested, 1.5% active; P08659; ATPLite firefly luciferase biochemical luminescence, 10 min; AID 1006;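 active = inhibition above about 50% when tested at 10 µM, limit read from the data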
Pf gametocyte = P. falciparum stage V gametocyte viability inhibition | AID 743093 | inhibition, % at 10.9 µM | P. falciparum stage V gametocytes, ATP luminescence, 24 h | 150,000 tested, 0.065% active;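 active = inhibition above the mean plus 3 SD of compounds within the control limits, set per campaign, cut at about 38% in these data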;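 also: 0% = DMSO wells and 100% = medium only without gametocytes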
An asterisk follows results filed as active. Compounds with a hit are over-represented: about 3.5% of the library has one in this group of screens.

Results for Clc1ccc(-c2nc(-c3ccccn3)no2)cc1Cl ?
STAT1 act: 106; FLuc act counter: 0.1; NF-kB expr up: 3; APP 5'UTR act: 117; FLuc inh counter: 88*

What do the screens show for `Cc1ccc(-n2c(CNc3ccc(F)cc3)nnc2SCC(=O)O)cc1`?
STAT1 act: 99; FLuc act counter: 1; NF-kB expr up: 1.1; APP 5'UTR act: -8; FLuc inh counter: -4; Pf gametocyte: -6

How did CCC(=O)Nc1cc2nn(-c3ccc(OC)cc3)nc2cc1C do in these assays?
STAT1 act: 133*; FLuc act counter: 0.3; NF-kB expr up: 2.2; APP 5'UTR act: 162*; FLuc inh counter: 69*

What do the screens show for `CC(C)c1cc(C(=O)Nc2sc3c(c2C#N)CCC3)no1`?
STAT1 act: 103; FLuc act counter: 1; NF-kB expr up: 1.3; APP 5'UTR act: 18; FLuc inh counter: 2

What do the screens show for `O=C1NC(=S)S/C1=C/c1ccc(N2CCOCC2)o1`?
STAT1 act: 102; FLuc act counter: 0.4; NF-kB expr up: 1.2; APP 5'UTR act: -13; FLuc inh counter: 64*

Results for O=C(Nc1ccc(N2CCOCC2)cc1)c1cnsn1 ?
STAT1 act: 60; FLuc act counter: 0.1; NF-kB expr up: 0.58; APP 5'UTR act: 24; FLuc inh counter: 90*; Pf gametocyte: -8

How did CC1CCCC(C)N1C(=O)c1cc(-c2cccs2)on1 (stereo unspecified) do in these assays?
STAT1 act: 109; FLuc act counter: 1; NF-kB expr up: 1.6; APP 5'UTR act: 36; FLuc inh counter: -2; Pf gametocyte: 1

How did COc1ccc(/C(N)=N/OC(=O)/C=C/c2ccccc2)cc1 do in these assays?
STAT1 act: 120; FLuc act counter: 1; NF-kB expr up: 1.2; APP 5'UTR act: 3; FLuc inh counter: 2; Pf gametocyte: 1

How did COc1ccc(CNc2nc3nc(C)cc(C)n3n2)cc1 do in these assays?
STAT1 act: 108; FLuc act counter: 1; NF-kB expr up: 1.2; APP 5'UTR act: 18; FLuc inh counter: 3

Results for C=C1CCN(C(C)C(=O)O)S(=O)(=O)c2ccccc21 (stereo unspecified) ?
Pf gametocyte: -18

Results for Cc1cccc(-c2nnc(-c3ccc(N)cc3)o2)c1 ?
STAT1 act: 147*; FLuc act counter: 0.4; NF-kB expr up: 4*; APP 5'UTR act: 57; FLuc inh counter: 56*

Results for CN(C)S(=O)(=O)Oc1ccc(C(=O)Nc2cccc(C(F)(F)F)c2)cc1 ?
STAT1 act: 87; FLuc act counter: 1; NF-kB expr up: 0.91; APP 5'UTR act: 26; FLuc inh counter: 0; Pf gametocyte: -23

How did COc1cccc(C2=NOC(C(=O)NCCN3CCOCC3)C2)c1 (stereo unspecified) do in these assays?
STAT1 act: 100; FLuc act counter: 1.1; NF-kB expr up: 1.2; APP 5'UTR act: 1; FLuc inh counter: -9

Results for COc1ccc2c(c1)OC[C@H]1[C@H]2N2C(=O)CNC(=O)[C@@]2(C)[C@H]1c1ccccc1 ?
Pf gametocyte: 9

How did CC(C)c1ccccc1OS(N)(=O)=O do in these assays?
Pf gametocyte: 8

How did O=C1C2C3c4ccccc4C(c4ccccc43)C2C(=O)N1Cc1cccnc1 (stereo unspecified) do in these assays?
STAT1 act: 96; FLuc act counter: 1; NF-kB expr up: 1.1; APP 5'UTR act: -5; FLuc inh counter: -5

How did Cn1cc(Cl)c(C(=O)Nc2nc3ccccc3s2)n1 do in these assays?
STAT1 act: 148*; FLuc act counter: 0.4; NF-kB expr up: 4.4*; APP 5'UTR act: 146*; FLuc inh counter: 61*

Results for c1ccc(COc2ccc(OCCOCCn3cncn3)cc2)cc1 ?
STAT1 act: 120; FLuc act counter: 0.6; NF-kB expr up: 3.6*; APP 5'UTR act: 154*; FLuc inh counter: 41

Results for CC1CCc2sc(-c3n[nH]c(=S)o3)cc2C1 (stereo unspecified) ?
STAT1 act: 96; FLuc act counter: 0.4; NF-kB expr up: 1.2; APP 5'UTR act: 48; FLuc inh counter: 57*; Pf gametocyte: -10

Results for CC(=O)c1sc(NC(=O)c2c(F)cccc2F)nc1-c1ccccc1 ?
STAT1 act: 107; FLuc act counter: 1; NF-kB expr up: 1; APP 5'UTR act: 3; FLuc inh counter: -3; Pf gametocyte: 0

What do the screens show for `COc1ccc2c(c1)CC/C2=N\OC(=O)c1ccccc1OC`?
STAT1 act: 108; FLuc act counter: 0.3; NF-kB expr up: 1.7; APP 5'UTR act: 25; FLuc inh counter: 72*; Pf gametocyte: 12

What do the screens show for `Cc1nc2nc(-c3ccccc3)cn2nc1C`?
STAT1 act: 122; FLuc act counter: 0.5; NF-kB expr up: 4.7*; APP 5'UTR act: 98; FLuc inh counter: 46; Pf gametocyte: 7

How did CN(c1cccc(NC(=O)c2ccc(C(C)(C)C)cc2)c1)S(C)(=O)=O do in these assays?
STAT1 act: 138*; FLuc act counter: 0.2; NF-kB expr up: 2; APP 5'UTR act: 91; FLuc inh counter: 80*; Pf gametocyte: -26

What do the screens show for `O=C(Nc1ccccc1C(=O)N1CCCC1)c1ccccc1`?
STAT1 act: 104; FLuc act counter: 1; NF-kB expr up: 1.5; APP 5'UTR act: 6; FLuc inh counter: -2; Pf gametocyte: -21

How did O=C(c1ccccc1)c1nnc(-c2ccccc2F)o1 do in these assays?
STAT1 act: 115; FLuc act counter: 0.2; NF-kB expr up: 9.8*; APP 5'UTR act: 90; FLuc inh counter: 78*; Pf gametocyte: 6

How did CCCc1ccc(OCc2ccc(C(=O)Nc3cccc(C)n3)o2)c(OC)c1 do in these assays?
STAT1 act: 138*; FLuc act counter: 1.1; NF-kB expr up: 1.1; APP 5'UTR act: 8; FLuc inh counter: -6; Pf gametocyte: 18

How did Clc1ccccc1-c1nc(-c2ccncc2)no1 do in these assays?
Pf gametocyte: 4

What do the screens show for `O=c1cc(-c2ccc(F)cc2)oc2ccccc12`?
STAT1 act: 133*; APP 5'UTR act: 26

How did COc1cccc(NC2SC(=O)N(c3ccccc3)C2=O)c1 (stereo unspecified) do in these assays?
STAT1 act: 117; FLuc act counter: 1.1; NF-kB expr up: 4.1*; APP 5'UTR act: 14; FLuc inh counter: -5

What do the screens show for `Clc1ccc2c(c1)C1OCCC1C(c1ccco1)N2` (stereo unspecified)?
STAT1 act: 113; FLuc act counter: 0.5; NF-kB expr up: 1.8; APP 5'UTR act: 41; FLuc inh counter: 54*

What do the screens show for `COC(=O)c1c(NC(=S)Nc2ccccc2Cl)sc(C)c1C`?
STAT1 act: 98; FLuc act counter: 1.1; NF-kB expr up: 1.2; APP 5'UTR act: 1; FLuc inh counter: -9

Results for COC(=O)CCC(=O)Nc1cccc(C(=O)Nc2cccc(Cl)c2)c1 ?
STAT1 act: 102; FLuc act counter: 1; NF-kB expr up: 1.3; APP 5'UTR act: 6; FLuc inh counter: 2
